Experimental data reported in ChEMBL document CHEMBL1139474, “Cellular apoptosis and cytotoxicity of phenolic compounds: a quantitative structure-activity relationship study” (J Med Chem, 2005).

Legend:
MCF7 = test: Cytotoxicity against human MCF7 cells
L1210 [1] = test: Activity against caspase-mediated apoptosis in mouse L1210 cells at 0.1 mM; assay type: functional
CCRF-CEM = test: Cytotoxicity against human CCRF-CEM cells
[2] = Cytotoxicity against human CEM/VLB cells
L1210 [3] = test: Cytotoxicity against mouse L1210 cells; conditions: for log(1/ID50): mouse, l1210
L1210 [4] = test: Activity against caspase-mediated apoptosis in mouse L1210 cells; assay type: functional
HL-60 [5] = test: Cytotoxicity against human HL60 cells; assay type: cell-based
Summary of the method: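 HL-60 cells grown at 37 °C in RPMI with L-glutamine and 10% FBS, then seeded at (2–5) × 10⁴ cells/mL, in duplicate, at eight or more concentrations. Compounds were diluted in unsupplemented RPMI and added 1:10. After 48 h of continuous exposure, CyQUANT GR nucleic-acid dye fluorescence was read (ex 485/em 530 nm). IC50 is the concentration giving 50% lower fluorescence than controls, taken from the dose-response curve.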

HL-60 [6] = test: Induction of DNA fragmentation in human HL60 cells after 16 hrs; assay type: functional, cell-based; conditions: HL-60, 16 h
L1210 [7] = test: Induction of apoptosis in mouse L1210 cells at 151 uM; assay type: functional
Summary of the method: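 L1210 cells at 4 × 10⁴ cells/mL were incubated with or without the phenol for 12 h at 37 °C. Caspase activity was then measured in a homogeneous fluorimetric assay: DEVD-rhodamine 110 substrate in incubation buffer was added for 2 h at 37 °C, and fluorescence was read at 521 nm with excitation at 490 nm.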

| SMILES | log(1/ID50) (MCF7) | Activity (L1210 [1]) | log(1/ID50) (CCRF-CEM) | log(1/ID50) [2] | log(1/ID50) (L1210 [3]) | log(1/ID50) (L1210 [4]) | log(1/ID50) (HL-60 [5]) | IC50 (HL-60 [6]) | Activity (L1210 [7]) | IC50 (L1210 [3]; Mus musculus, L1210) |
| --- | --- | --- | --- | --- | --- | --- | --- | --- | --- | --- |
| CCc1ccc(O)cc1 | 2.91 | <15% | 3.79 | 3.84 | 3.86 | – | – | – | – | – |
| Oc1ccc(Oc2ccccc2)cc1 | 3.99 | <15% | – | – | 4.97 | 0.19 | – | – | – | – |
| CCOc1ccc(O)cc1 [1-hydroxy-4-ethoxybenzene] | 3.7 | <15% | – | – | 4.64 | – | – | – | – | – |
| CCCOc1ccc(O)cc1 [1-hydroxy-4-propoxybenzene] | – | <15% | – | – | 4.85 | 0.09 | 3.7 | – | – | – |
| Cl.Nc1ccc(O)cc1 [4-AMINOPHENOL HYDROCHLORIDE] | – | <15% | 4.61 | 1.94 | 5.09 | – | 4.5 | – | – | – |
| COc1ccc(O)c(C(C)(C)C)c1.COc1ccc(O)cc1C(C)(C)C [BUTYLATED HYDROXYANISOLE] | – | – | – | – | 3.82 | 2.71 | – | 1.38 mM | 15% | – |
| Cc1cc(C(C)(C)C)c(O)c(C(C)(C)C)c1 [BUTYLATED HYDROXYTOLUENE] | – | – | – | – | 4.04 | 2.09 | – | 3.18 mM | – | 0.0912 mM |
| COc1ccc(O)cc1 [MEQUINOL] | – | <15% | 4.41 | 4.36 | – | 0.02 | 3.6 | – | – | – |
| Oc1ccccc1 [PHENOL] | 2.56 | <15% | 3.27 | 2.65 | 3.27 | -0.2 | 3.05 | – | – | – |
| Cc1ccc(O)cc1 [p-CRESOL] | – | <15% | 3.82 | 4.05 | 3.85 | – | 3.35 | – | – | – |
